Measurements gathered from unrelated publications.
Read-out: DPPH scavenging

SMILES	test	setting	inhibition [%]
CCN(O)N=Nc1ccc(S(=O)(=O)Nc2nccs2)cc1	absorbance	20 µg/mL	6.63
Cc1ccc(C(C)C)cc1NC(=O)COC(=O)c1ccc(O)c(O)c1		100 µg/mL	91.8
COc1cc(C=Cc2cc(-c3ccc(N(C)C)cc3)nc(O)n2)ccc1O		12.5 µg/mL	39.4
CCCN(O)N=Nc1ccc(S(=O)(=O)Nc2cc(C)on2)cc1	absorbance	180 µg/mL	22.8
O=C1O[C@H]([C@@H](O)CO)C(O)=C1O		50 µg/mL	77.6
Cc1ccc(C(C)C)cc1NC(=O)COC(=O)/C=C/c1ccc(Cl)cc1		100 µg/mL	7.5
COc1cc(C=CC(=O)CC(c2ccc(N(C)C)cc2)n2ccnc2)ccc1O (stereo not drawn)		50 µg/mL	65.2
O=C1O[C@H]([C@@H](O)CO)C(O)=C1O	absorbance	40 µM	41.6
CCN(O)N=Nc1ccc(S(=O)(=O)Nc2onc(C)c2C)cc1	absorbance	60 µg/mL	10.9
CC1(C)CC[C@]2(C(=O)O)CC[C@]3(C)C(=CC[C@@H]4[C@@]5(C)CC[C@H](O)C(C)(C)[C@@H]5CC[C@]43C)[C@@H]2C1		100 µg/mL	95.6
COc1cc(C=CC(=O)CC(c2ccc([N+](=O)[O-])cc2)n2ccnc2)ccc1O (stereo not drawn)		25 µg/mL	50.7
Cc1cc(NS(=O)(=O)c2ccc(N=NN(O)c3ccccc3)cc2)no1	absorbance	240 µg/mL	33.7
Cc1ccc(C(C)C)cc1NC(=O)COC(=O)c1cccc(O)c1		100 µg/mL	25.2
Oc1ccc(Br)cc1C=NCCN1CCOCC1	absorbance	40 µM	10.1
Cc1ccc(N(O)N=Nc2ccc(S(=O)(=O)Nc3cc(C)on3)cc2)cc1	absorbance	60 µg/mL	19.9
COc1cc(C=Cc2cc(-c3ccccc3)nc(O)n2)ccc1O		100 µg/mL	73.6
O=S(=O)(Nc1nccs1)c1ccc(N=NN(O)c2ccccc2)cc1	absorbance	180 µg/mL	34.2
Cc1ccc(C(C)C)cc1NC(=O)COC(=O)c1ccc(O)cc1		100 µg/mL	1.7
